These results are taken from ChEMBL document CHEMBL1140029, “Design of novel histone deacetylase inhibitors” (Bioorg Med Chem Lett, 2007).

Data set [1] deals with HCT-116. Description: Antiproliferative activity against HCT116 cells after 72 hrs. In kind it is functional, cell-based, Homo sapiens.
Another data set has as its target Histone deacetylase 1 (Homo sapiens, UniProt Q13547). Description: Inhibition of human HDAC1 expressed in domain of SMRT.
Data set [2] concerns HCT-116. The data set is described as follows: Antiproliferative activity against HCT116 cells after 96 hrs. Type of data set: functional, cell-based. Particulars: Homo sapiens, HCT-116, 96 h; call rule not given here.
Data set [3] is described as follows: Half life in rhesus monkey at 2.0 mg/kg, po. Type of data set: ADME, organism-based, Macaca mulatta. Further details: dose 2 mg/kg, route oral. As to conditions: in vivo.
Data set [4] in a line: Volume of distribution in rat at 2.0 mg/kg, iv. In kind it is ADME, organism-based. Further details: dose 2 mg/kg, route intravenous. As to conditions: in vivo.
A further data set concerns the target Histone deacetylase 2 (Homo sapiens, UniProt Q92769). Description: Inhibition of human HDAC2 expressed in domain of SMRT.
Data set [5] addresses T1, Protein deacetylase HDAC6 (Homo sapiens, UniProt Q9UBN7).
T1 sequence (Q9UBN7 whole entry): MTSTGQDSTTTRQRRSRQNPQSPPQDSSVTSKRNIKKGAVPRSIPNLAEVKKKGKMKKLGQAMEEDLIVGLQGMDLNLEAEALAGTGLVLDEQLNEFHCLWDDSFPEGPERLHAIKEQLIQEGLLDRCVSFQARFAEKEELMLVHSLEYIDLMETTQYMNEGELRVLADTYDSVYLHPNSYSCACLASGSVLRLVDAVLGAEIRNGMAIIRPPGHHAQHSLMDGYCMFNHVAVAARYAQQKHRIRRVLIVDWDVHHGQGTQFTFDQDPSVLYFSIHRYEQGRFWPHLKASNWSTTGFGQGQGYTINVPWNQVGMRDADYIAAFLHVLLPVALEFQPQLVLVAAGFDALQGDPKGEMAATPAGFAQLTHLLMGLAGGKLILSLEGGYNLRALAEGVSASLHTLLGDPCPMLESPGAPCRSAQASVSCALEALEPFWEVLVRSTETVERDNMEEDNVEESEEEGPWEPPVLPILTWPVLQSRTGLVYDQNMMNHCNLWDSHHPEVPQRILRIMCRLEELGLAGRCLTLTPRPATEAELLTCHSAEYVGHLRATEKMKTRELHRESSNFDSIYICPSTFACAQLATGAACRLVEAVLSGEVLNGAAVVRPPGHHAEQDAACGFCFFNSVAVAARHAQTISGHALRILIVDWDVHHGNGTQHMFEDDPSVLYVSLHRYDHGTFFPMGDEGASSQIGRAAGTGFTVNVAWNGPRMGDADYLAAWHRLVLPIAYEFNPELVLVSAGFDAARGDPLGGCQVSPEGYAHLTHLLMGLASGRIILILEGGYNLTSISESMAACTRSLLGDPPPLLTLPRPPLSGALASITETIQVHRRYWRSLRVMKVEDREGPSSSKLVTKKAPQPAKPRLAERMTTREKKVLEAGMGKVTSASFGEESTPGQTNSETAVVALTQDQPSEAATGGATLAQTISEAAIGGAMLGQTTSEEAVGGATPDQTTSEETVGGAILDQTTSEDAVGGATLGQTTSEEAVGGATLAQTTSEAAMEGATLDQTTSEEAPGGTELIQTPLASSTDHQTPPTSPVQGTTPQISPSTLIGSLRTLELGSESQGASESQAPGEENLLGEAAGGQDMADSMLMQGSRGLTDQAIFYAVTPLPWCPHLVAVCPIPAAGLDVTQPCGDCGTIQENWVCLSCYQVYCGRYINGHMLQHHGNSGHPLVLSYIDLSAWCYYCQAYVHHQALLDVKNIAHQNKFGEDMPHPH
The data set is described as follows: Inhibition of human HDAC6. A digest of the protocol: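 C-terminal FLAG-tagged human HDAC6 overexpressed in mammalian cells, anti-FLAG affinity-purified, 1–30 nM final. Inhibitor serially diluted 3-fold in DMSO from 10 mM stock, then 20-fold into assay buffer. Enzyme preincubated with compound 10 min at RT. Fluor-de-Lys substrate added, 60 min at 37 °C. Developer containing SAHA added, fluorescence read at Ex 360/Em 460 nm. IC50 reported.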

Data set [6] is described as follows: Plasma clearance in rhesus monkey at 1.0 mg/kg, iv. In kind it is ADME, organism-based, Macaca mulatta. Further details: dose 1 mg/kg, route intravenous.
Data set [7] can be described thus: Bioavailability in rat at 4.0 mg/kg, po. In kind it is ADME, organism-based. Particulars: in vivo.
Data set [8] can be described thus: Plasma clearance in rat at 2.0 mg/kg, iv. Further details: dose 2 mg/kg, route intravenous. In kind it is ADME, organism-based.
Data set [9] can be described thus: Plasma clearance in dog at 0.6 mg/kg, iv. Further details: dose 0.6 mg/kg, route intravenous. Type of data set: ADME, organism-based, Canis lupus familiaris.
Data set [10] in a line: Bioavailability in dog at 1.2 mg/kg, po. In kind it is ADME, organism-based, Canis lupus familiaris. Particulars: in vivo.
The nature of data set [11]: Half life in dog at 1.2 mg/kg, po. Type of data set: ADME, organism-based, Canis lupus familiaris. As to conditions: in vivo. Further details: dose 1.2 mg/kg, route oral.
Data set [12] is described as follows: Volume of distribution in rhesus monkey at 1.0 mg/kg, iv. Further details: dose 1 mg/kg, route intravenous. As to conditions: in vivo. In kind it is ADME, organism-based, Macaca mulatta.
The nature of data set [13]: Bioavailability in rhesus monkey at 2.0 mg/kg, po. Type of data set: ADME, organism-based, Macaca mulatta. Particulars: in vivo.
A further data set addresses Histone deacetylase 3 (Homo sapiens, UniProt O15379). The data set is described as follows: Inhibition of human HDAC3 expressed in domain of SMRT. A digest of the protocol:
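C-terminal FLAG-tagged human HDAC3, co-expressed with the SMRT domain, was overexpressed in mammalian cells and purified on anti-FLAG matrix. Enzyme at 1–30 nM final was preincubated with 3× serially diluted inhibitor for 10 min at RT. Fluor-de-Lys substrate was then added for 60 min at 37 °C, followed by developer containing SAHA. Fluorescence was read at Ex 360/Em 460 nm to give IC50.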

The next data set deals with T2, Histone deacetylase 8 (Homo sapiens, UniProt Q9BY41).
T2 sequence (Q9BY41 whole entry): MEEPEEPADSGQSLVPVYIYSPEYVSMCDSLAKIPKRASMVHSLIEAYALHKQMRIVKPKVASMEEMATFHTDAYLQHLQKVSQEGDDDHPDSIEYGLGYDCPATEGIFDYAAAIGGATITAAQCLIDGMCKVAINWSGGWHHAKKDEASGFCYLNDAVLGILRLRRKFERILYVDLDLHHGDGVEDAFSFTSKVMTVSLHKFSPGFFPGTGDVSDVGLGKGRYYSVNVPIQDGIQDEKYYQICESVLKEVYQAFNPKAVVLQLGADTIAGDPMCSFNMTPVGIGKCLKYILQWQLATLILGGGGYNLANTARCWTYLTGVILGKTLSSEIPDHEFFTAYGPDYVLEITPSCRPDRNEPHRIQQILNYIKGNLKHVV
The data set is described as follows: Inhibition of human HDAC8. In a few lines:
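HDAC8 came from the Institute for Research in Molecular Biology, Pomezia, and was used at 1–30 nM final. It was preincubated with 3× serially diluted inhibitor for 10 min at RT. Fluor-de-Lys HDAC8 substrate was added for 15 min at 37 °C, then HDAC8 developer containing SAHA. Fluorescence was read at Ex 360/Em 460 nm to give IC50.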

Data set [14] is described as follows: Half life in rat at 4.0 mg/kg, po. In kind it is ADME, organism-based. Further details: dose 4 mg/kg, route oral. As to conditions: in vivo.
Data set [15] is described as follows: Volume of distribution in dog at 0.6 mg/kg, iv. In kind it is ADME, organism-based, Canis lupus familiaris. Further details: dose 0.6 mg/kg, route intravenous. As to conditions: in vivo.
Setting [16] is: Homo sapiens, HCT-116, 72 h, read-out: IC50.

Chain of Histone deacetylase 1 (Q13547 whole entry, the tested form may be a part): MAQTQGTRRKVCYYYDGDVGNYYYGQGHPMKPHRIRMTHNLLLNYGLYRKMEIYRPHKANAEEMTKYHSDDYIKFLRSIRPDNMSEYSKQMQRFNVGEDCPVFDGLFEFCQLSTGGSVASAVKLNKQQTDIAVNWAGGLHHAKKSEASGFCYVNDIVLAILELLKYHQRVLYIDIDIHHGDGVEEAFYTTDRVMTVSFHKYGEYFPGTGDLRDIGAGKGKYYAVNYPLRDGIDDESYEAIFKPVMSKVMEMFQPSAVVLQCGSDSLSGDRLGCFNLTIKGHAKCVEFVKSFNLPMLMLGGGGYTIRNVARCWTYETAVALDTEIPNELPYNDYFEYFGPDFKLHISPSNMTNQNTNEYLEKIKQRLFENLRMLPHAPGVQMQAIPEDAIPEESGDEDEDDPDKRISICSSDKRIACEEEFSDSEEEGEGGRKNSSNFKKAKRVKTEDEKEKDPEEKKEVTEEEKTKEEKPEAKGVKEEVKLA
Chain of Histone deacetylase 3 (O15379 whole entry, the tested form may be a part): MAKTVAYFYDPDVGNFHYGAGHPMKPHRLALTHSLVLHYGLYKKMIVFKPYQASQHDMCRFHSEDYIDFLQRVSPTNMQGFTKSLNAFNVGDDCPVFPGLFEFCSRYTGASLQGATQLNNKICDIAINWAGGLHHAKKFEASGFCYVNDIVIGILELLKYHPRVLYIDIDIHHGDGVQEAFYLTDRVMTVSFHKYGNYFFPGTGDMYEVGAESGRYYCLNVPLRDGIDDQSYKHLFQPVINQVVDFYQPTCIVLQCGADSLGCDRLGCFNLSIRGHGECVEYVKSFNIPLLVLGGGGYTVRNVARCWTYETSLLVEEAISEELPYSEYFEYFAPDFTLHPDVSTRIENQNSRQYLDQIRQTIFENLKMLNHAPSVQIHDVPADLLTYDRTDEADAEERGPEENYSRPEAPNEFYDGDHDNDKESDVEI
Chain of Histone deacetylase 2 (Q92769 whole entry, the tested form may be a part): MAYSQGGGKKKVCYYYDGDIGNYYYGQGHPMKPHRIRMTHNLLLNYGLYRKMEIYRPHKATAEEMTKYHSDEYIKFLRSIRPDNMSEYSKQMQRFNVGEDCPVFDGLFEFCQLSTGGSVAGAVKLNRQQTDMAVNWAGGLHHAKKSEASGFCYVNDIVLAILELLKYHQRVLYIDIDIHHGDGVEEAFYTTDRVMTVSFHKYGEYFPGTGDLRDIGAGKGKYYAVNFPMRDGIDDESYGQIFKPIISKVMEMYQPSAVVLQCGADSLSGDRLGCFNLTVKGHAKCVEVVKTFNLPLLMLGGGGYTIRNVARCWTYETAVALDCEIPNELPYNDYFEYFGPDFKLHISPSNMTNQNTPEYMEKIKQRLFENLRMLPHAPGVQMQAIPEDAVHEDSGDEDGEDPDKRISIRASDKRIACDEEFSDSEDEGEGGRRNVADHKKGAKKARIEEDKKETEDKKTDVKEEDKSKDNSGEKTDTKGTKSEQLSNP

One may read the IC50 as the concentration needed to halve the response being measured. Consider `CN(C(=O)C(C(=O)N(C)c1ccccc1)c1ccc(C(=O)Nc2ccccc2N)cc1)c1ccccc1`, for which the results for the IC50 entry in the data set with HCT-116 [1] (hct-116) and against Histone deacetylase 1 were “Not Active” and 7190 nM, respectively.
In the case of `N#Cc1cccc(NC(=O)C(C(=O)Nc2cccc(C#N)c2)c2ccc(C(=O)Nc3ccccc3N)cc2)c1`, the concentration for half-maximal inhibition (IC50) stood at 500 nM with HCT-116 [2] and 34 nM against Histone deacetylase 1.
Turning to `O=C(NO)c1ccccc1` [BENZOHYDROXAMATE], on Histone deacetylase 1, the half-maximal inhibitory concentration (IC50) was found to be 20000 nM.
Compound `CC(C)(C)c1ccc(C(=O)NO)cc1` registered a 50% inhibitory concentration (IC50) at Histone deacetylase 1 of 715 nM.
For the compound `Nc1ccccc1NC(=O)c1ccc(C(C(=O)Nc2cccc3cccnc23)C(=O)Nc2cccc3cccnc23)cc1`, the IC50 in the data set with HCT-116 [1] (setting [16]) is 1200 nM; at Histone deacetylase 1, 103 nM.
At Histone deacetylase 1, `O=C(NO)c1ccc(C(C(=O)Nc2ccccc2)C(=O)Nc2ccccc2)cc1` showed a half-maximal inhibitory concentration (IC50) of 5 nM.
For the compound `Nc1ccccc1NC(=O)c1ccc(C(C(=O)Nc2ccc(F)cc2)C(=O)Nc2ccc(F)cc2)cc1`, the IC50 was 222 nM in the data set on HCT-116 [2] and 63 nM on Histone deacetylase 1.
As for `Nc1ccccc1NC(=O)c1ccc(C(C(=O)Nc2cccc(F)c2)C(=O)Nc2cccc(F)c2)cc1`, the 50% inhibitory concentration (IC50) worked out at 607 nM with HCT-116 [1] (setting [16]) and 56 nM against Histone deacetylase 1.
As for `COc1cccc(NC(=O)C(C(=O)Nc2cccc(OC)c2)c2ccc(C(=O)Nc3ccccc3N)cc2)c1`, the IC50 in the data set on HCT-116 [1] (setting [16]) was determined as 383 nM; on Histone deacetylase 1, 35 nM.
Consider `Nc1ccccc1NC(=O)c1ccc(C(C(=O)Nc2cccc(N3CCOCC3)c2)C(=O)Nc2cccc(N3CCOCC3)c2)cc1`, for which the IC50 amounted to 542 nM in the data set on HCT-116 [1] (setting [16]) and 45 nM on Histone deacetylase 1.
What is called half-life is the time in which the quantity being followed falls by half. The term Vd denotes the apparent volume that relates the amount in the body to the concentration in plasma or blood. Broadly, the clearance is a measure of how efficiently the substance is removed, as volume per time. In general, bioavailability refers to dose-corrected exposure relative to a reference, in per cent. Regarding `Nc1ccccc1NC(=O)c1ccc(C(C(=O)Nc2ccccc2)C(=O)Nc2ccccc2)cc1`, the IC50 is 171 nM with HCT-116 [1] (setting [16]); 313 nM at Histone deacetylase 2; greater than 10000 nM in [5]; 697 nM at Histone deacetylase 3; 36 nM against Histone deacetylase 1; greater than 10000 nM against Histone deacetylase 8. In addition, the half-life is 10.4 h in data set [3], 8.5 h in data set [11] and 3.8 h in data set [14]. Moreover, the figures for the distribution volume (Vd) in data set [4], in [12] and in data set [15] were 12 L/kg, 1.7 L/kg and 1.8 L/kg, respectively. Besides, the results for the clearance in data set [6], in data set [8] and in data set [9] were 12 mL/min/kg, 55 mL/min/kg and 3 mL/min/kg, respectively. For the same compound, the bioavailability in data set [7] was determined as 88%; in data set [10], 88%; in data set [13], 27%.
As to `Nc1ccccc1NC(=O)c1ccc(C(C(=O)NCc2ccccc2)C(=O)NCc2ccccc2)cc1`, the half-maximal inhibitory concentration (IC50) in the data set on HCT-116 [1] (setting [16]) was 596 nM; against Histone deacetylase 1, 199 nM.
For `Nc1ccccc1NC(=O)c1ccc(C(F)(C(=O)Nc2ccccc2)C(=O)Nc2ccccc2)cc1`, the concentration for half-maximal inhibition (IC50) worked out at 425 nM with HCT-116 [1] (setting [16]) and 48 nM against Histone deacetylase 1.
For `CC(Cc1ccc(C(=O)Nc2ccccc2N)cc1)(C(=O)Nc1ccccc1)C(=O)Nc1ccccc1`, the half-inhibitory concentration (IC50) came to 2520 nM in the data set on HCT-116 [1] (setting [16]) and 200 nM on Histone deacetylase 1.
Turning to `COc1ccccc1NC(=O)C(C(=O)Nc1ccccc1OC)c1ccc(C(=O)Nc2ccccc2N)cc1`, the values for the IC50 with HCT-116 [1] (setting [16]) and against Histone deacetylase 1 were 394 nM and 47 nM, respectively.
For the compound `CN(C(=O)C(C(=O)Nc1ccccc1)c1ccc(C(=O)Nc2ccccc2N)cc1)c1ccccc1` (stereo unspecified), the values for the IC50 with HCT-116 [1] (setting [16]) and on Histone deacetylase 1 were 1140 nM and 196 nM, respectively.
As for `Nc1ccccc1NC(=O)c1ccc(C(C(=O)NCCCc2ccccc2)C(=O)NCCCc2ccccc2)cc1`, the IC50 with HCT-116 [1] (setting [16]) worked out at 987 nM; at Histone deacetylase 1 it was 229 nM.
For the compound `Nc1ccccc1NC(=O)c1ccc(C(O)(C(=O)Nc2ccccc2)C(=O)Nc2ccccc2)cc1`, the IC50 in the data set with HCT-116 [1] (setting [16]) worked out at 773 nM; against Histone deacetylase 1, 94 nM.
Regarding `CC(C(=O)Nc1ccccc1)(C(=O)Nc1ccccc1)c1ccc(C(=O)Nc2ccccc2N)cc1`, the IC50 worked out at 2120 nM in the data set with HCT-116 [1] (setting [16]) and 198 nM against Histone deacetylase 1.
Turning to `Nc1ccccc1NC(=O)c1ccc(C(C(=O)Nc2ccc3c(c2)OCCO3)C(=O)Nc2ccc3c(c2)OCCO3)cc1`, the 50% inhibitory concentration (IC50) is 220 nM in the data set with HCT-116 [1] (setting [16]) and 21 nM on Histone deacetylase 1.
In turn, `CC(=O)NO` [ACETOHYDROXAMIC ACID] gave an IC50 against Histone deacetylase 1 of 625000 nM.
For the compound `Nc1ccccc1NC(=O)c1ccc(CC(C(=O)Nc2ccccc2)C(=O)Nc2ccccc2)cc1`, the figures for the 50% inhibitory concentration (IC50) with HCT-116 [1] (setting [16]) and at Histone deacetylase 1 were 579 nM and 47 nM, respectively.
